Data taken from PMC4763880 (Molecular Biosystems, 2016).
Square brackets hold non-standard residues; d marks the D form. Ends that are not written are not given here. * marks the point of attachment. MethylRed = CN(C)c1ccc(/N=N/c2ccccc2C(=O)*)cc1; Dnp = O=[N+]([O-])c1ccc(*)c([N+](=O)[O-])c1; AFC = O=c1cc(C(F)(F)F)c2ccc(N*)cc2o1; Mca = COc1ccc2c(CC(=O)*)cc(=O)oc2c1; Ahx = NCCCCCC(=O)O

T1: recombinant human caspase-7 (Homo sapiens, UniProt P55210)
T1 sequence (P55210 24-198 limits assumed): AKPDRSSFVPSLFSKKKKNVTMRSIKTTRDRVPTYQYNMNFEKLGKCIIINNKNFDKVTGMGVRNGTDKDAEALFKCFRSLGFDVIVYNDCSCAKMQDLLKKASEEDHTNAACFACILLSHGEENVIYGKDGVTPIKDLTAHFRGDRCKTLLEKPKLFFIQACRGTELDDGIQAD
T1 sequence (P55210 207-303 limits assumed): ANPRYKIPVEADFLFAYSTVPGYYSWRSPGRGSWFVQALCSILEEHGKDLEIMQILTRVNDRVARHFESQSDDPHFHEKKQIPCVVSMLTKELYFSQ

T2: human recombinant caspase-3 (human) (UniProt P42574)
T2 sequence: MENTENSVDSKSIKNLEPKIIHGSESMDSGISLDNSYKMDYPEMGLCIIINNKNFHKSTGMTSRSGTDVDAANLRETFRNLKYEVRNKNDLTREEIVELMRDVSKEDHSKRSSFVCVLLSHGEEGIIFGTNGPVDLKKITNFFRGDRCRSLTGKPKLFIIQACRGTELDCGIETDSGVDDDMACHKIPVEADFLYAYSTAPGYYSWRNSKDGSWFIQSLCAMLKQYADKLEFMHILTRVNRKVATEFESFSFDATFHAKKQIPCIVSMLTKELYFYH

T3: human recombinant caspase-7 (human) (UniProt P55210)
T3 sequence: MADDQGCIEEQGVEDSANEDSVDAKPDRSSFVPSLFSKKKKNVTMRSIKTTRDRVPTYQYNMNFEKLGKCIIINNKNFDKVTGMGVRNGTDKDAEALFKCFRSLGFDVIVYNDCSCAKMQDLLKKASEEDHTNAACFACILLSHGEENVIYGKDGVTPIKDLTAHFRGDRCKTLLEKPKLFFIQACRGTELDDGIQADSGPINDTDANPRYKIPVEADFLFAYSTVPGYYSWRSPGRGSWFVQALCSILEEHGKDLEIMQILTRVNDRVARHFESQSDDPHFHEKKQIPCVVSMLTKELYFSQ


Experiments:
[1] = target: T1, recombinant human caspase-7; assay: Kinetic assay; format: biochemical; settings: caspase-7 15 nM; pH 7.5 caspase buffer; n = 3
Method in brief: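 Human recombinant enzyme was incubated with internally quenched FRET substrates, FAM-Ahx-Asp-Glu-X2-Asp-X1′-(Ahx)-Lys(MR)-NH2. X2 was Val or Pro; X1′ was Gly, Ala, Ser or absent. The donor was 5(6)-carboxyfluorescein (Ex/Em 492/517 nm) and the quencher methyl red. Cleavage between Asp and X1′ relieves quenching. KM and kcat were determined for each substrate, and catalytic efficiency taken as kcat/KM.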

[2] = test system: caspase-3; assay: Screen of time-dependent fluorescence activation with caspase-3; format: biochemical, human; settings: caspase-3 15 nM; for Activation with caspase-3 in preliminary screen (in words): substrate 2.5, 5 and 10 μM, 0-40 min, n = 3 (Fig. S1)
[3] = target: T2, human recombinant caspase-3 (human)
[4] = target: T3, human recombinant caspase-7 (human)

Row | Molecule | Caspase-7 k cat/K M (catalytic efficiency) [1] | also measured
1 | Substrate 7: FRET substrate of the template; X2 Val, X1′ Gly, spacer Ahx ({5(6)‑carboxyfluorescein-Ahx}-DEVDG[Ahx]K(MethylRed)-NH2) | 3.9 μM^–1 min^–1 | 
2 | Substrate 4: FRET substrate of the template; X2 Val, no X1′, spacer Ahx ({5(6)‑carboxyfluorescein-Ahx}-DEVD[Ahx]K(MethylRed)-NH2) | 3.4 μM^–1 min^–1 | 
3 | Substrate 3: FRET substrate of the template; X2 Pro, X1′ Ser, no spacer ({5(6)‑carboxyfluorescein-Ahx}-DEPDSK(MethylRed)-NH2) |  | Activation with caspase-3 in preliminary screen (in words) [2]: reduced activation
4 | Substrate 11: FRET substrate of the template; X2 Val, X1′ Ser, spacer Ahx ({5(6)‑carboxyfluorescein-Ahx}-DEVDS[Ahx]K(MethylRed)-NH2) | 2.4 μM^–1 min^–1 | 
5 | Substrate 2: FRET substrate of the template; X2 Pro, X1′ Ala, no spacer ({5(6)‑carboxyfluorescein-Ahx}-DEPDAK(MethylRed)-NH2) |  | Activation with caspase-3 in preliminary screen (in words) [2]: reduced activation
6 | Substrate 1: FRET substrate FAM-Ahx-Asp-Glu-X2-Asp-X1′-spacer-Lys(MR)-NH2; X2 Val, X1′ Gly, no spacer ({5(6)‑carboxyfluorescein-Ahx}-DEVDGK(MethylRed)-NH2) | 8.6 μM^–1 min^–1 | 
7 | Substrate 10: FRET substrate of the template; X2 Pro, X1′ Ser, spacer Ahx ({5(6)‑carboxyfluorescein-Ahx}-DEPDS[Ahx]K(MethylRed)-NH2) | 0.5 μM^–1 min^–1 | Activation with caspase-3 in preliminary screen (in words) [2]: activity was restored
8 | Substrate 9: FRET substrate of the template; X2 Val, X1′ Ala, spacer Ahx ({5(6)‑carboxyfluorescein-Ahx}-DEVDA[Ahx]K(MethylRed)-NH2) | 3.2 μM^–1 min^–1 | Fold higher increase in fluorescence than Ac-Asp-Glu-Val-Asp-AFC (AFC) ([2]; all substrates at 20 μM, n = 3 (Fig. S2)): 3 fold
9 | Ac-Asp-Glu-Val-Asp-AFC [reference compound] | 1.1 μM^–1 min^–1 | 
10 | MCA-Asp-Glu-Val-Asp-Ala-Pro-Lys-DNP [reference compound] | 0.4 μM^–1 min^–1 | 
11 | Substrate 8: FRET substrate of the template; X2 Pro, X1′ Ala, spacer Ahx ({5(6)‑carboxyfluorescein-Ahx}-DEPDA[Ahx]K(MethylRed)-NH2) | 0.14 μM^–1 min^–1 | Activation with caspase-3 in preliminary screen (in words) [2]: activity was restored
12 | Substrate 6: FRET substrate of the template; X2 Pro, X1′ Gly, spacer Ahx ({5(6)‑carboxyfluorescein-Ahx}-DEPDG[Ahx]K(MethylRed)-NH2) | 8.4 μM^–1 min^–1 | 
13 | Substrate 5: FRET substrate of the template; X2 Pro, no X1′, spacer Ahx ({5(6)‑carboxyfluorescein-Ahx}-DEPD[Ahx]K(MethylRed)-NH2) | 3.5 μM^–1 min^–1 | 
14 | Mca-DEVDAPK(Dnp) [MCA-Asp-Glu-Val-Asp-Ala-Pro-Lys-DNP] |  | K M (μM) of cleavage of the fluorogenic substrate by caspase-3 [3]: 13.5 µM; K M (μM) of cleavage of the fluorogenic substrate by caspase-7 [4]: 15.1 µM
15 | Ac-DEVD-{AFC} [Ac-Asp-Glu-Val-Asp-AFC] |  | K M (μM) of cleavage of the fluorogenic substrate by caspase-3 [3]: 9.8 µM; K M (μM) of cleavage of the fluorogenic substrate by caspase-7 [4]: 10.8 µM
